Assay results from ChEMBL document CHEMBL1765003, “Discovery of (1S,2R,3R)-2,3-dimethyl-2-phenyl-1-sulfamidocyclopropanecarboxylates: novel and highly selective aggrecanase inhibitors” (J Med Chem, 2011).

Experiments:
Cytochrome P450 3A4 = Cytochrome P450 3A4 (Homo sapiens, UniProt P08684); assay: Inhibition of CYP3A4 at up to 50 uM; format: ADME
[1] = Half life in Sprague-Dawley rat at 10 mg/kg, po; format: ADME, organism-based; set-up: dose 10 mg/kg, route oral; conditions: in vivo
[2] = Clearance in Sprague-Dawley rat at 1 mg/kg, iv; format: ADME, organism-based; set-up: dose 1 mg/kg, route intravenous; conditions: in vivo
In short: (§1)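 Intravenous dose of 1 mg/kg. Blood sampled at 0.50, 1, 2, 4, 8 and 24 h. Plasma obtained by centrifugation at 10 000 rpm for 5 min and kept at −20 °C until analysis.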

Interstitial collagenase = molecular target: T1, Interstitial collagenase (Homo sapiens, UniProt P03956); assay: Inhibition of human recombinant MMP1 after 60 mins by fluorescence plate reader
T1 sequence (P03956 whole entry): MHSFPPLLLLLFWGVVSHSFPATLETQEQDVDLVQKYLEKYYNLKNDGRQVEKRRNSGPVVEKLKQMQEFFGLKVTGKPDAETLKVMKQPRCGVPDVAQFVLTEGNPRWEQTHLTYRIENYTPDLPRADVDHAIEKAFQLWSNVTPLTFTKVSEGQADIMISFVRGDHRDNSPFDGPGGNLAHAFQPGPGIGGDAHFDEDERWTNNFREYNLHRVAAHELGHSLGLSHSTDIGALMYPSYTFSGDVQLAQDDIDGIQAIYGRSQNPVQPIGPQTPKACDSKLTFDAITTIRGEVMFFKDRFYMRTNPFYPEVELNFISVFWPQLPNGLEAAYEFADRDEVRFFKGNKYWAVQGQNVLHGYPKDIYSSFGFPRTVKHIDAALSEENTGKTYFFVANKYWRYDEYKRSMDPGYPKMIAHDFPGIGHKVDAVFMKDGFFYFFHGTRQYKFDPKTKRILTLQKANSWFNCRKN
In short: (§2)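 Recombinant human enzyme at 20 ng/mL with 10 μM MOCAc-Lys-Pro-Leu-Gly-Leu-A2pr(Dnp)-Ala-Arg-NH₂, in 100 mM Tris-HCl pH 7.5, 150 mM NaCl, 10 mM CaCl₂, 0.05% Brij-35. Enzyme pretreated with inhibitor for 15 min at 25 °C, then substrate added. Fluorescence (ex 325, em 405 nm) read at 60 min. IC50 taken from three points in the linear range; mean of ≥2 determinations.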

Cytochrome P450 2C9 = Cytochrome P450 2C9 (Homo sapiens, UniProt P11712); assay: Inhibition of CYP2C9 at up to 50 uM; format: ADME
[3] = (§3) Oral bioavailability in Sprague-Dawley rat at 10 mg/kg; format: ADME, organism-based; conditions: Sprague-Dawley, in vivo
[4] = AUC in Sprague-Dawley rat at 10 mg/kg, po; format: ADME, organism-based; set-up: dose 10 mg/kg, route oral; conditions: plasma
[5] = molecular target: Disintegrin and metalloproteinase domain-containing protein 17 (Homo sapiens, UniProt P78536); assay: Inhibition of human recombinant TACE after 60 mins by fluorescence plate reader
In short: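 rh-TACE at 80 ng/mL with 10 μM MCA-Pro-Leu-Ala-Gln-Ala-Val-Dpa-Arg-Ser-Ser-Ser-Arg-NH₂, in 100 mM Tris-HCl pH 7.5, 150 mM NaCl, 10 mM CaCl₂, 0.05% Brij-35. Inhibitor preincubated for 15 min at 25 °C. Fluorescence (ex 325/em 405 nm) read at 60 min. IC50 from three linear-range points; mean of ≥2.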

[6] = Volume of distribution at steady state in Sprague-Dawley rat at 1 mg/kg, iv; format: ADME, organism-based; set-up: dose 1 mg/kg, route intravenous; conditions: in vivo, read-out: Vdss; in short: as §1
Cytochrome P450 2A6 = molecular target: T2, Cytochrome P450 2A6 (Homo sapiens, UniProt P11509); assay: Inhibition of CYP2A6 at up to 50 uM; format: ADME
T2 sequence (P11509 whole entry): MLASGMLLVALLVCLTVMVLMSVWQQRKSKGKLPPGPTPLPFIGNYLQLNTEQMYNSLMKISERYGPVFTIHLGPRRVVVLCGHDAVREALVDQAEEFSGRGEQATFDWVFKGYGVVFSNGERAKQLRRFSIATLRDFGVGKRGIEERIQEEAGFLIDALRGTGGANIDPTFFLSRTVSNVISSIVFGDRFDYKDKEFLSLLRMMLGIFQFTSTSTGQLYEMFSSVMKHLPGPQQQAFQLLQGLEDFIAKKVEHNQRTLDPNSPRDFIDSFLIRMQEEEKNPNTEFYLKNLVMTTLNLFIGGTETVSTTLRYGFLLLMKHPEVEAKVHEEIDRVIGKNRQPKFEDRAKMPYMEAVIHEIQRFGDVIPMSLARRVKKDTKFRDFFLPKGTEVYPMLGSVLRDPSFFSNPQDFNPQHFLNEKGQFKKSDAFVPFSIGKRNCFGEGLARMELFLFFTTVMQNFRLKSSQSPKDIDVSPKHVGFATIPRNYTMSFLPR

Cytochrome P450 2D6 = Cytochrome P450 2D6 (Homo sapiens, UniProt P10635); assay: Inhibition of CYP2D6 at up to 50 uM; format: ADME
[7] = Cmax in Sprague-Dawley rat at 10 mg/kg, po; format: ADME, organism-based; set-up: dose 10 mg/kg, route oral; conditions: in vivo
Cytochrome P450 1A2 = molecular target: T3, Cytochrome P450 1A2 (Homo sapiens, UniProt P05177); assay: Inhibition of CYP1A2 at up to 50 uM; format: ADME
T3 sequence (P05177 whole entry): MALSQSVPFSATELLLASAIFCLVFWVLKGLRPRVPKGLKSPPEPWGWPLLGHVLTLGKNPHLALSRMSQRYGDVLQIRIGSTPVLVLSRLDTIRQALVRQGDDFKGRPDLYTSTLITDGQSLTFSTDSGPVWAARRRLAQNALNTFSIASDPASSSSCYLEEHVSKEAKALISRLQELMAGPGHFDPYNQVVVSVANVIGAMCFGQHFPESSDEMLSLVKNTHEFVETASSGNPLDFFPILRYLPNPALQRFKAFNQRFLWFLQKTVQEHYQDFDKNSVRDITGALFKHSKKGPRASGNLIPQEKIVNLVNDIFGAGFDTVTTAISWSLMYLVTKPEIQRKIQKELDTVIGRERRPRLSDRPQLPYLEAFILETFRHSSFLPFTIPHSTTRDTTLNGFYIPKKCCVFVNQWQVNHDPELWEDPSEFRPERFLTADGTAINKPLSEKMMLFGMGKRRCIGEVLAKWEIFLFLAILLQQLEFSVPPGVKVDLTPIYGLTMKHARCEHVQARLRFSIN

Cytochrome P450 2C19 = Cytochrome P450 2C19 (Homo sapiens, UniProt P33261); assay: Inhibition of CYP2C19 at up to 50 uM; format: ADME
[8] = molecular target: T4, A disintegrin and metalloproteinase with thrombospondin motifs 5 (Homo sapiens, UniProt Q9UNA0); assay: Inhibition of human recombinant aggrecanase 2 after 150 mins by fluorescence plate reader
T4 sequence (Q9UNA0 whole entry): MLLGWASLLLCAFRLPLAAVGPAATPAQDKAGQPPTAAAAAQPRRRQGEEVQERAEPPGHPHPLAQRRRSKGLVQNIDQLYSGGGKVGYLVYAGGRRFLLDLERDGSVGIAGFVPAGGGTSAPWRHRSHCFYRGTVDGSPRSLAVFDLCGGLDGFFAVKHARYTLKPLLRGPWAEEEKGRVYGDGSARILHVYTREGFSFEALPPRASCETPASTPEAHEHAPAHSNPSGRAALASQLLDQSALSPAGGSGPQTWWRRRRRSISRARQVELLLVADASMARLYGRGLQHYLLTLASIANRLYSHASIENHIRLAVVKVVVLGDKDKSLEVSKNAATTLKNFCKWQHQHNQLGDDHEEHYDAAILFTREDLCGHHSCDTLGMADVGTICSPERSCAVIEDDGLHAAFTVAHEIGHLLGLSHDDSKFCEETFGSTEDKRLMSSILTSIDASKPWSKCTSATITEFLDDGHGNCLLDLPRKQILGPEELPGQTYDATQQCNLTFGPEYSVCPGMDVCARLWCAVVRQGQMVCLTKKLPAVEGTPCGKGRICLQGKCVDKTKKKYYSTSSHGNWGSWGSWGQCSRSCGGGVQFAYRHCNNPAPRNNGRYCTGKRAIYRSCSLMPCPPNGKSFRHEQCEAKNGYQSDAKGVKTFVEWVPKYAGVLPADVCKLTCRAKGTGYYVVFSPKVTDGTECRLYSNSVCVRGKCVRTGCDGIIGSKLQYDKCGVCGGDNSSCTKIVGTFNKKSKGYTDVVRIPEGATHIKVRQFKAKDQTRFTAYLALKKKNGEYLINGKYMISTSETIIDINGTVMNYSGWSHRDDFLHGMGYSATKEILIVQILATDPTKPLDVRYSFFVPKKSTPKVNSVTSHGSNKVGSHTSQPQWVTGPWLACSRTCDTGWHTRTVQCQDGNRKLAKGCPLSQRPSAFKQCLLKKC

[9] = molecular target: Matrix metalloproteinase-14 (Homo sapiens, UniProt P50281); assay: Inhibition of human recombinant MMP14 after 60 mins by fluorescence plate reader; in short: as §2
Rattus norvegicus = assay: as §3; format: ADME, organism-based; conditions: in vivo

Chain of Cytochrome P450 3A4 (P08684 whole entry): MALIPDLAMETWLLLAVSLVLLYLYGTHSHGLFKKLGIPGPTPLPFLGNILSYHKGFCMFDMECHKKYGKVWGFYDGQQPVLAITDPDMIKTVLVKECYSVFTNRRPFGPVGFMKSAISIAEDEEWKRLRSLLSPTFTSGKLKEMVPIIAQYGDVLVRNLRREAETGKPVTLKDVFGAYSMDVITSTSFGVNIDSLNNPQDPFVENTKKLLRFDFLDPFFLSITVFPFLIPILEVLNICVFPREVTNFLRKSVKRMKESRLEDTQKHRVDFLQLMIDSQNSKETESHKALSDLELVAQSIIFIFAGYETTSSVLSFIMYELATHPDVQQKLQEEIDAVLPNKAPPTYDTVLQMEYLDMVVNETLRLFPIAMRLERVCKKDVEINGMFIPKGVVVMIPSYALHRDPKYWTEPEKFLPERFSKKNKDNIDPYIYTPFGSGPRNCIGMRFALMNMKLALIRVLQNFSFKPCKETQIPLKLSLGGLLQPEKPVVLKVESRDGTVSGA
Chain of Disintegrin and metalloproteinase domain-containing protein 17 (P78536 whole entry, the tested form may be a part): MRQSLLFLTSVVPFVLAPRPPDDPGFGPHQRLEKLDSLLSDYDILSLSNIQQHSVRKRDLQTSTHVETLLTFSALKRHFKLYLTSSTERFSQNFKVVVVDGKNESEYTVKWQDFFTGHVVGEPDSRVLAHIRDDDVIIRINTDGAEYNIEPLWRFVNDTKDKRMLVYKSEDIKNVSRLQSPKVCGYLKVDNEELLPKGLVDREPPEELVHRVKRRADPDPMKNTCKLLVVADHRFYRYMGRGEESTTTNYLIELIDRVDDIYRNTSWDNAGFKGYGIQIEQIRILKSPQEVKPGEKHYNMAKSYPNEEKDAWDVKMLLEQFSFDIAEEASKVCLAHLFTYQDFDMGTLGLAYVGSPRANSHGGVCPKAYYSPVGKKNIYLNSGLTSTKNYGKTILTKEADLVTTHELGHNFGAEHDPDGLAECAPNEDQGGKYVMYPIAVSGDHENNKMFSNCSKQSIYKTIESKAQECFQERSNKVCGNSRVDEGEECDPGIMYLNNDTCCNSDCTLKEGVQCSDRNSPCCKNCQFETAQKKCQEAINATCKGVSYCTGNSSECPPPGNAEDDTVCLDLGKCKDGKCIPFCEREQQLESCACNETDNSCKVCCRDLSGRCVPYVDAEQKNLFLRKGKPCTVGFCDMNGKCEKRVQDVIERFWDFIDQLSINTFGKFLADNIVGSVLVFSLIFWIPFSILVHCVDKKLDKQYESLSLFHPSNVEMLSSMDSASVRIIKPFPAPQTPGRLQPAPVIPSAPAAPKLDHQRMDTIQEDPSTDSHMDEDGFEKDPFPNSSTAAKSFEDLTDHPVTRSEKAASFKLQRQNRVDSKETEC
Chain of Cytochrome P450 2C19 (P33261 whole entry): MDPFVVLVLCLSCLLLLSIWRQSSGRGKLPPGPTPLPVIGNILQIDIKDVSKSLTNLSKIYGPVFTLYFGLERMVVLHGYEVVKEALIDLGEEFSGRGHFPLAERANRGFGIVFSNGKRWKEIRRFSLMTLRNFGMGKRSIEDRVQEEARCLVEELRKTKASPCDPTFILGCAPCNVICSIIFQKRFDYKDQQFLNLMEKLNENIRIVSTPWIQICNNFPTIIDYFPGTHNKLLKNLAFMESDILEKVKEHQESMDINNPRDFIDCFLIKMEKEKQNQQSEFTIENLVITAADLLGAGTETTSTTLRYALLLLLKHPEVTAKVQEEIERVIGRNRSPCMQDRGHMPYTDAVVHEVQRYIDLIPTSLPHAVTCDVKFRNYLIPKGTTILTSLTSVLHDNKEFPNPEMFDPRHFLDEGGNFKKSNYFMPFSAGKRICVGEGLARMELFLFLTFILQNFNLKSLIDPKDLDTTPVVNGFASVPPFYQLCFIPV
Chain of Cytochrome P450 2D6 (P10635 whole entry): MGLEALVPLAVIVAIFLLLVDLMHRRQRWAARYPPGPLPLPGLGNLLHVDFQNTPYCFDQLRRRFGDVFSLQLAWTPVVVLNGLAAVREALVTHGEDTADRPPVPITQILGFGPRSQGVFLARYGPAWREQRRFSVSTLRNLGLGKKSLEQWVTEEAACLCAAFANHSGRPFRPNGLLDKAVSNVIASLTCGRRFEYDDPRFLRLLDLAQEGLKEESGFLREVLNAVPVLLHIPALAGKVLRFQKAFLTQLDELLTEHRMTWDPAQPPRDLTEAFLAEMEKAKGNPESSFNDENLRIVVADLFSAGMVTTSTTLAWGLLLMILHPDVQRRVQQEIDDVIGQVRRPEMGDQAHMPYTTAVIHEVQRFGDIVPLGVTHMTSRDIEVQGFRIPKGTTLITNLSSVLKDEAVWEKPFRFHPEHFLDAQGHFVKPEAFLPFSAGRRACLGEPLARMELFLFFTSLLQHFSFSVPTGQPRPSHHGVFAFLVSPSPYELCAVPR
Chain of Cytochrome P450 2C9 (P11712 whole entry): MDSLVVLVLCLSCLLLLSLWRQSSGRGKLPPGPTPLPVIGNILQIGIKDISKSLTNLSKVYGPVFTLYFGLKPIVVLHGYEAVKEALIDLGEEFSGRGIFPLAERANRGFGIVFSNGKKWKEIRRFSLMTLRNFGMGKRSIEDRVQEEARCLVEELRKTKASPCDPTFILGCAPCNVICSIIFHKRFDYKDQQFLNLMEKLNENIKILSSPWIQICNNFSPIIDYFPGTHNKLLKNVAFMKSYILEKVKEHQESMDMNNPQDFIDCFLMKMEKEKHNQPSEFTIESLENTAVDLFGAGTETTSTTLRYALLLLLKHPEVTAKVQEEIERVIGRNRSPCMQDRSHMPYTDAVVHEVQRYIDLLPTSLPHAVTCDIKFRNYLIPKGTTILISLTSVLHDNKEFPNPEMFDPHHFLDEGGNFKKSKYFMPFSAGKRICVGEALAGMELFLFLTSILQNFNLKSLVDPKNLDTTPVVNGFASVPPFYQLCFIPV

Row | inhibition (INH) (Cytochrome P450 3A4) | half-life [1] [h] | clearance [2] [mL/min/kg] | IC50 (Interstitial collagenase) [µM] | inhibition (INH) (Cytochrome P450 2C9) | bioavailability [3] [%] | AUC [4] [µM·h] | IC50 [5] [µM] | Vd [6] [L/kg] | inhibition (INH) (Cytochrome P450 2A6) | inhibition (INH) (Cytochrome P450 2D6) | Cmax [7] [µM] | inhibition (INH) (Cytochrome P450 1A2) | inhibition (INH) (Cytochrome P450 2C19) | IC50 [8] [µM] | IC50 [9] [µM] | F (Rattus norvegicus) [%] | SMILES
1 | Not Active | 1.9 | 11.7 | > 10 | Not Active | 64 | 17.8 | > 10 | 1.9 | Not Active | Not Active | 4.9 | Not Active | Not Active | 0.017 | > 10 |  | C[C@@H]1CN(S(=O)(=O)N[C@@]2(C(=O)O)[C@H](C)[C@]2(C)c2ccccc2)CCN1c1cc(C(F)F)on1
2 | Not Active | 2 | 10 | > 10 | Not Active |  | 76.9 | > 10 | 0.7 | Not Active | Not Active | 17.4 | Not Active | Not Active | 0.014 | > 10 | 196 | C[C@@H]1[C@](C)(c2ccccc2)[C@]1(NS(=O)(=O)N1CCn2c(nc3cc(F)ccc32)C1)C(=O)O
